Source: ChEMBL document CHEMBL4346684, “Synthesis and structure-bactericidal activity relationships of non-ketolides: 9-Oxime clarithromycin 11,12-cyclic carbonate featured with three-to eight-atom-length spacers at 3-OH” (Eur J Med Chem, 2019)
Values after ≈ are worked out from the molar mass of the structure shown. Active and inactive are the calls of the source. No cut-off for these calls is given here.

Experiments:
Streptococcus pneumoniae [1] = experiment: Antimicrobial activity against erythromycin-susceptible Streptococcus pneumoniae ATCC 49619 incubated in CAMHB medium for 20 to 24 hrs by two-fold microbroth dilution method; assay type: functional
Streptococcus pneumoniae [2] = experiment: Antimicrobial activity against mef-encoded erythromycin resistant Streptococcus pneumoniae PU09 incubated in CAMHB medium for 20 to 24 hrs by two-fold microbroth dilution method; assay type: functional
Streptococcus pneumoniae [3] = experiment: Bactericidal activity against erythromycin-susceptible Streptococcus pneumoniae ATCC 49619 assessed as reduction in colony formation incubated in CAMHB medium for 20 to 24 hrs followed by 24 hrs subculturing in the medium without test compound; assay type: functional
Streptococcus pneumoniae [4] = experiment: Ratio of MBC to MIC for erythromycin-susceptible Streptococcus pneumoniae ATCC 49619; assay type: functional
Streptococcus pneumoniae [5] = experiment: Bactericidal activity against mef-encoded erythromycin resistant Streptococcus pneumoniae PU09 assessed as reduction in colony formation incubated in CAMHB medium for 20 to 24 hrs followed by 24 hrs subculturing in the medium without test compound; assay type: functional
Streptococcus pneumoniae [6] = experiment: Ratio of MBC to MIC for mef-encoded erythromycin resistant Streptococcus pneumoniae PU09; assay type: functional
Streptococcus pyogenes [7] = experiment: Antimicrobial activity against inducibly erythromycin resistant Streptococcus pyogenes 01-968 expressing i-ermA incubated in CAMHB medium for 20 to 24 hrs by two-fold microbroth dilution method; assay type: functional
Streptococcus pyogenes [8] = experiment: Bactericidal activity against inducibly erythromycin resistant Streptococcus pyogenes 01-968 expressing i-ermA assessed as reduction in colony formation incubated in CAMHB medium for 20 to 24 hrs followed by 24 hrs subculturing in the medium without test compound; assay type: functional
Streptococcus pyogenes [9] = experiment: Ratio of MBC to MIC for inducibly erythromycin resistant Streptococcus pyogenes 01-968 expressing i-ermA; assay type: functional
Staphylococcus aureus [10] = experiment: Antimicrobial activity against constitutively erythromycin resistant and methicillin resistant Staphylococcus aureus PU20 expressing c-ermC incubated in CAMHB medium for 20 hrs by two-fold microbroth dilution method; assay type: functional; conditions: PU20, 20 h
In short: (§1)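 Purified fresh Staphylococcus isolate at about 5×10^5 CFU/ml final in CAMHB, 35 °C for 20 h. Each run included ATCC strains and reference antibiotics as QC, plus an antibiotic-free growth control.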

Staphylococcus aureus [11] = experiment: Antimicrobial activity against inducibly erythromycin-resistant and methicillin resistant Staphylococcus aureus PU32 expressing i-ermA incubated in CAMHB medium for 20 hrs by two-fold microbroth dilution method; assay type: functional; conditions: PU32, 20 h; in short: as §1
Staphylococcus aureus [12] = experiment: Bactericidal activity against inducibly erythromycin-resistant and methicillin resistant Staphylococcus aureus PU32 expressing i-ermA assessed as reduction in colony formation incubated in CAMHB medium for 20 hrs followed by 24 hrs subculturing in the medium without test compound; assay type: functional
Staphylococcus aureus [13] = experiment: Ratio of MBC to MIC for inducibly erythromycin-resistant and methicillin resistant Staphylococcus aureus PU32 expressing i-ermA; assay type: functional
Haemophilus influenzae [14] = experiment: Antimicrobial activity against azithromycin-susceptible Haemophilus influenzae ATCC 49247 incubated in HTM broth medium for 20 to 24 hrs by two-fold microbroth dilution method; assay type: functional
Haemophilus influenzae [15] = experiment: Bactericidal activity against azithromycin-susceptible Haemophilus influenzae ATCC 49247 assessed as reduction in colony formation incubated in HTM broth medium for 20 to 24 hrs followed by 24 hrs subculturing in the medium without test compound; assay type: functional
Haemophilus influenzae [16] = experiment: Ratio of MBC to MIC for azithromycin-susceptible Haemophilus influenzae ATCC 49247; assay type: functional
Streptococcus pneumoniae [17] = experiment: Bactericidal activity against erythromycin-susceptible Streptococcus pneumoniae ATCC 49619 assessed as log reduction in bacterial CFU at 1XMIC incubated for 1 to 24 hrs by broth dilution method; assay type: functional
In short: (§2)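 Samples taken at 1, 2, 4, 6, 8, 12, 24 h, diluted and plated, colonies counted after 20-24 h at 35 °C; log CFU plotted against time. Detection limit 300 CFU/mL.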

Streptococcus pneumoniae [18] = experiment: Bactericidal activity against erythromycin-susceptible Streptococcus pneumoniae ATCC 49619 incubated at >1XMIC incubated for 1 to 24 hrs by broth dilution method; assay type: functional, organism-based; in short: as §2
Streptococcus pneumoniae [19] = experiment: Bactericidal activity against mef-encoded erythromycin resistant Streptococcus pneumoniae PU09 at 1 to 16xMIC incubated for 1 to 24 hrs by broth dilution method; assay type: functional, organism-based
In short: (§3)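 Samples were taken at 1, 2, 4, 6, 8, 12 and 24 h, diluted and subcultured at 35 °C for 20–24 h. Colonies were counted and log CFU plotted against time; detection limit 300 CFU/mL.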

Streptococcus pyogenes [20] = experiment: Bactericidal activity against inducibly erythromycin resistant Streptococcus pyogenes 01-968 expressing i-ermA at 1 to 16XMIC incubated for 12 hrs by broth dilution method; assay type: functional, organism-based; in short: as §3
Streptococcus pyogenes [21] = experiment: Bactericidal activity against inducibly erythromycin resistant Streptococcus pyogenes 01-968 expressing i-ermA assessed as log reduction in bacterial CFU at 1 to 16XMIC incubated for 24 hrs by broth dilution method; assay type: functional; in short: as §3
[22] = AUCinfinity in Sprague-Dawley rat at 20 mg/kg, po administered as single dose measured for 0.25 to 24 hrs by LC-MS/MS analysis; assay type: ADME, organism-based; set-up: dose 20 mg/kg, time infinity, route oral; conditions: in vivo
In short: (§4)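 Male SD rats (2-3 per compound) given a single oral 20 mg/kg dose in saline with 1% DMF/20% hydroxypropyl-β-cyclodextrin (w/v). Blood drawn at 0.25, 0.5, 1, 2, 4, 6, 8 and 24 h, centrifuged 2500 g, 5 min, 4 °C; drug quantified by LC-MS/MS. Noncompartmental parameters calculated (AUC0-t, AUCinf, CL, t1/2, MRT, Cmax, Tmax); mean ± s.d.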

[23] = AUC (0 to t) in Sprague-Dawley rat at 20 mg/kg, po administered as single dose measured for 0.25 to 24 hrs by LC-MS/MS analysis; assay type: ADME, organism-based; set-up: time 0.25-24 hr, dose 20 mg/kg, route oral; conditions: in vivo; in short: as §4
[24] = Clearance in Sprague-Dawley rat at 20 mg/kg, po administered as single dose measured for 0.25 to 24 hrs by LC-MS/MS analysis; assay type: ADME, organism-based; conditions: in vivo; in short: as §4
[25] = Half life in Sprague-Dawley rat at 20 mg/kg, po administered as single dose measured for 0.25 to 24 hrs by LC-MS/MS analysis; assay type: ADME, organism-based; conditions: in vivo; in short: as §4
[26] = MRT in Sprague-Dawley rat at 20 mg/kg, po administered as single dose measured for 0.25 to 24 hrs by LC-MS/MS analysis; assay type: ADME, organism-based; conditions: in vivo; in short: as §4
[27] = Tmax in Sprague-Dawley rat at 20 mg/kg, po administered as single dose measured for 0.25 to 24 hrs by LC-MS/MS analysis; assay type: ADME, organism-based; conditions: in vivo; in short: as §4
[28] = Cmax in Sprague-Dawley rat at 20 mg/kg, po administered as single dose measured for 0.25 to 24 hrs by LC-MS/MS analysis; assay type: ADME, organism-based; set-up: dose 20 mg/kg, route oral; conditions: in vivo; in short: as §4
Cytochrome P450 3A4 = Cytochrome P450 3A4 (Homo sapiens, UniProt P08684); experiment: Inhibition of CYP3A4 in human liver microsomes using midazolam as substrate incubated for 10 mins after substrate addition by HPLC analysis; assay type: ADME
Chain of Cytochrome P450 3A4 (P08684 whole entry): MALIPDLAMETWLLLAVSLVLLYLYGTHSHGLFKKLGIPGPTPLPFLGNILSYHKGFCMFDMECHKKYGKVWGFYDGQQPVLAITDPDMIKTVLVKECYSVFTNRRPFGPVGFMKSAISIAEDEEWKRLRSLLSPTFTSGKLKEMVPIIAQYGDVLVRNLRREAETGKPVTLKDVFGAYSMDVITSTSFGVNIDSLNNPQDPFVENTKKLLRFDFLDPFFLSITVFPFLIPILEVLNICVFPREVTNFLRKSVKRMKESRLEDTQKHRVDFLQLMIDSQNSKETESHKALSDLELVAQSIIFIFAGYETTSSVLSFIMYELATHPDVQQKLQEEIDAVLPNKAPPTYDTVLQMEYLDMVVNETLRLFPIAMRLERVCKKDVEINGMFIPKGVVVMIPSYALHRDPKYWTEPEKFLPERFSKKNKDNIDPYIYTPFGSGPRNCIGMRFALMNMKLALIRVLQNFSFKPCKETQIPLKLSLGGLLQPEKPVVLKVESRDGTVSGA
In short: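 Human liver microsome CYP3A4 (0.03 mg/mL final), midazolam 5.00 μM final, 0.1 M potassium phosphate pH 7.4 with MgCl2, preincubated 37 °C 5 min. Test compound 0-25.00 μM (ketoconazole 0-0.25 μM as reference) and NADPH 1.5 mM final added; 10 min at 37 °C. Metabolite/internal-standard peak-area ratio measured by UPLC-MS/MS; IC50 fitted.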

Rattus norvegicus [29] = experiment: Ratio of telithromycin AUC to compound AUC in Sprague-Dawley rat at 20 mg/kg, po administered as single dose measured for 0.25 to 24 hrs by LC-MS/MS analysis; assay type: ADME, organism-based; conditions: in vivo
Rattus norvegicus [30] = experiment: Ratio of telithromycin clearance to compound clearance in Sprague-Dawley rat at 20 mg/kg, po administered as single dose measured for 0.25 to 24 hrs by LC-MS/MS analysis; assay type: ADME, organism-based; conditions: in vivo
Rattus norvegicus [31] = experiment: Ratio of telithromycin half life to compound half life in Sprague-Dawley rat at 20 mg/kg, po administered as single dose measured for 0.25 to 24 hrs by LC-MS/MS analysis; assay type: ADME, organism-based; conditions: in vivo
[32] = Ratio of telithromycin MRT to compound MRT in Sprague-Dawley rat at 20 mg/kg, po administered as single dose measured for 0.25 to 24 hrs by LC-MS/MS analysis; assay type: ADME, organism-based; conditions: in vivo
Rattus norvegicus [33] = experiment: Ratio of telithromycin Cmax to compound Cmax in Sprague-Dawley rat at 20 mg/kg, po administered as single dose measured for 0.25 to 24 hrs by LC-MS/MS analysis; assay type: ADME, organism-based; conditions: in vivo
Rattus norvegicus [34] = experiment: Ratio of telithromycin Tmax to compound Tmax in Sprague-Dawley rat at 20 mg/kg, po administered as single dose measured for 0.25 to 24 hrs by LC-MS/MS analysis; assay type: ADME, organism-based; conditions: in vivo
Streptococcus pneumoniae [35] = experiment: Ratio of clarithromycin MBC to compound MBC for mef-encoded erythromycin resistant Streptococcus pneumoniae PU09; assay type: functional
Streptococcus pyogenes [36] = experiment: Ratio of clarithromycin MBC to compound MBC for inducibly erythromycin resistant Streptococcus pyogenes 01-968 expressing i-ermA; assay type: functional
Staphylococcus aureus [37] = experiment: Ratio of clarithromycin MBC to compound MBC for inducibly erythromycin-resistant and methicillin resistant Staphylococcus aureus PU32 expressing i-ermA; assay type: functional

Work on `CC[C@H]1OC(=O)[C@H](C)[C@@H](OC(=O)NCCCc2cccnc2)[C@H](C)[C@@H](O[C@@H]2O[C@H](C)C[C@H](N(C)C)[C@H]2O)[C@](C)(OC)C[C@@H](C)/C(=N\OC)[C@H](C)[C@H]2OC(=O)O[C@@]21C` yielded an MIC (Streptococcus pneumoniae [1]) of 0.06 µg/mL (≈ 0.0743 µM), an MIC (Streptococcus pneumoniae [2]) of 0.5 µg/mL (≈ 0.62 µM) and an MBC (Streptococcus pneumoniae [3]) of 0.125 µg/mL (≈ 0.155 µM). It also gave a Ratio (Streptococcus pneumoniae [4]) of 2, an MBC (Streptococcus pneumoniae [5]) of 0.5 µg/mL (≈ 0.62 µM) and a Ratio (Streptococcus pneumoniae [6]) of 1. For the same molecule, the MIC (Streptococcus pyogenes [7]) was 0.25 µg/mL (≈ 0.31 µM), the MBC (Streptococcus pyogenes [8]) was 2 µg/mL (≈ 2.48 µM) and the Ratio (Streptococcus pyogenes [9]) was 8. It also gave an MIC (Staphylococcus aureus [10]) greater than 256 µg/mL, an MIC (Staphylococcus aureus [11]) of 8 µg/mL (≈ 9.91 µM) and an MBC (Staphylococcus aureus [12]) of 16 µg/mL (≈ 19.8 µM). For the same molecule, the Ratio (Staphylococcus aureus [13]) was 2, the MIC (Haemophilus influenzae [14]) was 64 µg/mL (≈ 79.3 µM) and the MBC (Haemophilus influenzae [15]) was 128 µg/mL (≈ 159 µM). The Ratio (Haemophilus influenzae [16]) was 2, the Activity (Streptococcus pneumoniae [17]) was 2 log10CFU and the Activity (Streptococcus pneumoniae [18]) was “Active”. The Activity (Streptococcus pneumoniae [19]) was “Active”, the Activity (Streptococcus pyogenes [20]) was “Active” and the Activity (Streptococcus pyogenes [21]) was “<=3 log10CFU”. It also gave an AUC(0-inf) [22] of 6760 ng·h/mL, an AUC(0-t) [23] of 6730 ng·h/mL and a CL/F [24] of 50.6 mL/min/kg. The half-life [25] was 2.94 h, the MRT [26] was 4.53 h and the Tmax [27] was 0.833 h. It also gave a Cmax [28] of 1030 ng/mL, an IC50 (Cytochrome P450 3A4) of 2.5 µM and a Ratio (Rattus norvegicus [29]) of 7. For the same molecule, the Ratio (Rattus norvegicus [30]) was 7, the Ratio (Rattus norvegicus [31]) was 2.4 and the Ratio [32] was 1.4. The Ratio (Rattus norvegicus [33]) was 5, the Ratio (Rattus norvegicus [34]) was 0.4 and the Ratio (Streptococcus pneumoniae [35]) was 32. The Ratio (Streptococcus pyogenes [36]) was 32 and the Ratio (Staphylococcus aureus [37]) was 32.
